{"source": "paper PMC2854536", "about": "(Clinical cancer research : an official journal of the …, 2009)", "key": {"endothelial cells": {"test_system": "endothelial cells", "test": "Cytotoxicity in a 4-hour assay", "format": "cell-based, Human", "conditions": "P14 at concentrations above 10 nM, data not shown"}, "[1]": {"test_system": "bFGF/VEGF-induced angiogenesis", "test": "Directed In Vivo Angiogenesis Assay", "parameters": "species or system nude mice", "how_it_was_run": "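Angioreactors filled with basement membrane extract holding bFGF/VEGF mix plus test peptide, or peptide alone, implanted subcutaneously in both flanks of nude mice, four per animal. PEDF 20 nM and 34-mer 100 nM served as controls. Recovered cells were FITC-lectin labelled and fluorescence read as relative EC invasion. Three independent experiments, normalised to negative control, averaged.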"}, "[2]": {"test_system": "bFGF-induced angiogenesis", "test": "Matrigel plug assay", "format": "in vivo, nude mice", "conditions": "Matrigel plug with bFGF (Fig. 3C bottom)"}, "CD95": {"test_system": "CD95", "test": "Immunohistochemistry of Matrigel plug vasculature, CD95", "format": "in vivo, nude mice", "conditions": "Matrigel plugs with bFGF (Fig. 6A)"}, "HMVEC cells": {"test_system": "HMVEC cells", "test": "Endothelial cell apoptosis, TUNEL assay", "format": "cell-based, Human", "conditions": "overnight, 0.2% FBS, no bFGF, PEDF 10 nM, 34-mer 100 nM (Fig. 2C)", "how_it_was_run": "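Confluent HMVECs (passages 6–9) on coverslips were treated overnight with test peptide in MCDB131 with 0.2% FBS, with or without bFGF 20 ng/ml. PEDF 10 nM and 34-mer 100 nM were controls. TUNEL staining with propidium iodide counterstain. In 3–5 10X fields, TUNEL-positive and total PI-positive cells were counted to give % apoptotic cells.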"}}, "data": [{"molecule": "P23: PEDF-derived peptide, residues 34–57, acetylated at the N-terminus and amidated at the C-terminus (Ac-DSTGALVEEEDPFFKVPVNKLAAA-NH2; UniProt P36955 34-57, looked up, fragment)", "values": [{"measurement": "cytotoxicity", "setting": "endothelial cells", "result": "no cytotoxic activity"}]}, {"molecule": "P14: PEDF-derived peptide, residues 43–57 of PEDF molecule, acetylated at the N-terminus and amidated at the C-terminus (Ac-EDPFFKVPVNKLAAA-NH2; UniProt P36955 43-57, looked up, fragment)", "values": [{"measurement": "cytotoxicity", "setting": "endothelial cells", "result": "slightly cytotoxic"}, {"measurement": "angiogenic activity of the peptide alone", "setting": "[1]; DIVAA, without bFGF/VEGF, P<0.05", "result": "pro-angiogenic"}]}, {"molecule": "34-mer: PEDF anti-angiogenic N-terminal surface epitope, amino acid residues 24–57; parental peptide (SPPEEGSPDPDSTGALVEEEDPFFKVPVNKLAAA; UniProt P36955 24-57, looked up, fragment)", "values": [{"measurement": "EC apoptosis by in situ TUNEL", "setting": "[2]", "result": "induced significant levels of EC apoptosis"}, {"measurement": "CD95 staining of microvessels", "setting": "CD95", "result": "majority of the microvessels stained positive"}]}, {"molecule": "PEDF: Pigment epithelial-derived factor, native protein, a potent angiogenesis inhibitor (protein, UniProt P36955 20-418, looked up) Pigment epithelium-derived …: QNPASPPEEGSPDPDSTGALVEEEDPFFKVPVNKLAAAVSNFGYDLYRVRSSTSPTTNVLLSPLSVATALSALSLGAEQRTESIIHRALYYDLISSPDIHGTYKELLDTVTAPQKNLKSASRIVFEKKLRIKSSFVAPLEKSYGTRPRVLTGNPRLDLQEINNWVQAQMKGKLARSTKEIPDEISILLLGVAHFKGQWVTKFDSRKTSLEDFYLDEERTVRVPMMSDPKAVLRYGLDSDLSCKIAQLPLTGSMSIIFFLPLKVTQNLTLIEESLTSEFIHDIDRELKTVQAVLTVPKLKLSYEGEVTKSLQEMKLQSLFDSPDFSKITGKPIKLTQVEHRAGFEWNEDGAGTTPSPGLQPAHLTFPLDYHLNQPFIFVLRDTDTGALLFIGKILDPRGP", "values": [{"measurement": "effect on stress-induced apoptosis in low serum", "setting": "HMVEC cells", "result": "no effect"}, {"measurement": "level of vascularization reached", "setting": "[1]; DIVAA with bFGF/VEGF mix, P=0.006 (PEDF) and 0.01 (P18)", "result": "to the level of BME"}]}]}
